Results as given in article PMC9789792 (Inorganic chemistry, 2022).
Where two headings read alike, the source gives them in different places.

Assays:
[1] = molecular target: Fe(II) center in SadX; assay: UV-vis titration of anion binding; details: SadX-His/Fe(II)/αKG, 100 mM HEPES pH 7.5
Procedure, shortened: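 Anaerobic (N₂ glovebox, degassed buffer): SadX-His (0.51 mM, 0.5 μmol) plus FeSO₄ (0.375 μmol) in 100 mM HEPES pH 7.5, 23 °C, quartz cuvette. αKG (5 μmol) added, then anion salt (10–200 mM stocks). Spectra 350–800 nm, dilution-corrected. Difference spectra taken versus initial SadX-His/Fe(II) and zeroed at 800 nm. λmax absorbances fitted to single-site saturation binding for KD.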

[2] = system: SadX; assay: Steady state kinetic analysis of SadX with varying concentrations of 1a; assay type: biochemical
[3] = system: SadX; assay type: biochemical; details: for Km: KM for salt; for Km / kcat: hydroxylation of 1a (1 mM) to give 1b by 0.5 μM SadX, varying [salt]; for Kinetic behaviour of 1b formation as a function of salt concentration: saturating 1a (1 mM), SadX
[4] = system: SadX; assay: SadX activity assay: conversion of 1a in the presence of salts; assay type: biochemical; details: 10 μM SadX, 1 mM 1a, 50 mM salt, overnight, room temperature

Fold improved kcat/KM relative to that in the absence of salt ([2]; SadX, hydroxylation of 1a) | Molecule | Kd ([1]; Blue-shifted Absorbance) | Kd ([1]; Red-shifted Absorbance) | Km [3] | kcat [3] | Conversion of 1a (to 1b) [4] | Kinetic behaviour of 1b formation as a function of salt concentration [3] | Fold by which hydroxylation kcat/KM exceeds WT SadA ([2]; SadX, hydroxylation of 1a) | kcat ([2]; azidation of 1a by SadX to give 1eN3, varying [1a])
16 fold | [Cs+].[F-] [CsF] | 460 µM | 450 µM | 12000 µM | 0.357 s⁻¹ |  |  |  | 
 | F[P-](F)(F)(F)(F)F.[NH4+] [NH4PF6] |  |  |  |  | trace conversion | does not follow Michaelis Menten kinetics |  | 
 | [Cl-].[Na+] [NaCl] | 600 µM | 490 µM | 4160 µM | 0.197 s⁻¹ |  | exhibit saturation kinetics |  | 
 | [N-]=[N+]=[N-].[Na+] [NaN3] | 2650 µM | 600 µM | 14 µM | 0.953 s⁻¹ |  | exhibit saturation kinetics | 12 fold | 8.72 10^−3 s^−1
 | O=C[O-].[Na+] [NaOC(O)H] | 530 µM | 470 µM | 450 µM | 0.122 s⁻¹ |  |  |  | 
 | CC(=O)O [acetate] |  |  |  |  | low conversion |  |  | 
 | N#C[O-].[Na+] [cyanate] |  |  |  |  | high conversion |  |  | 
 | bromide |  |  |  |  | significantly lower conversion |  |  | 
